Test results published in ChEMBL document CHEMBL5674890, “Selective inhibition of CBP/p300 HAT by A-485 results in suppression of lipogenesis and hepatic gluconeogenesis” (Cell Death Dis, 2020).
Calls of active or inactive are those of the source. No cut-off for these calls is given here.

How the values were obtained:
Mus musculus [1] = assay: Anti-obesity activity in C57BL/6 mouse supplemented with normal chow diet assessed as decrease in total fat mass at 20 mg/kg/day, ip administered for 1 week measured by EchoMRI live analysis; assay type: functional; set-up: scale not given: the % may be the effect or the level left; settings: time 1 weeks
Method in brief: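 Normal-chow male C57BL/6 mice, 8 weeks old, ip 20 mg·kg−1·day−1 daily for 7 days. Total lean and fat mass measured in live animals by EchoMRI. Mean ± SEM, n = 5–9.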

Mus musculus [2] = assay: Anti-obesity activity in C57BL/6 mouse supplemented with normal chow diet assessed as effect on random blood glucose at 20 mg/kg/day, ip administered for 1 week; assay type: functional, organism-based; settings: time 1.0 weeks
Method in brief: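 8-week-old male C57BL/6 mice on normal chow, ip 20 mg·kg−1·day−1 for 7 days. Blood glucose measured randomly fed or after 6 h or 16 h fasting, as the line states. Mean ± SEM, n = 5–9.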

Mus musculus [3] = assay: Inhibition of lipogenesis in C57BL/6 mouse supplemented with normal chow diet assessed as decrease in SCD1 mRNA expression at 20 mg/kg/day, ip administered for 1 week measured by RT-qPCR assay; assay type: functional, organism-based; settings: time 1.0 weeks
Method in brief: (§1)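 Eight-week-old male C57BL/6 mice on normal chow were given 20 mg·kg−1·day−1 ip daily for 7 days or vehicle. Epididymal WAT was collected. Lipogenic, adipogenic and fatty-acid-oxidation transcripts were quantified by Trizol extraction and SYBR Green RT-qPCR. FAS, ACC, PPARγ and C/EBPα protein were assessed by western blot. n = 5–9; mean ± SEM.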

Mus musculus [4] = assay: Inhibition of lipogenesis in C57BL/6 mouse supplemented with normal chow diet assessed as decrease in SREBP-1c mRNA expression at 20 mg/kg/day, ip administered for 1 week measured by RT-qPCR assay; assay type: functional, organism-based; settings: time 1.0 weeks; method in brief: as §1
Mus musculus [5] = assay: Inhibition of lipogenesis in C57BL/6 mouse supplemented with high-fat diet assessed as decrease in LPL mRNA expression at 20 mg/kg/day, ip administered for 1 week measured measured by RT-qPCR assay; assay type: functional, organism-based; settings: time 1.0 weeks
Method in brief: (§2)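 Male C57BL/6 mice were fed high-fat diet for 14 weeks from 5 weeks of age, then injected ip with 20 mg·kg−1·day−1 for 7 days or given vehicle. Epididymal and inguinal WAT were weighed, examined by H&E, and analysed. Transcripts were measured by Trizol/SYBR Green RT-qPCR; proteins by western blot. n = 5–9; mean ± SEM.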

Mus musculus [6] = assay: Inhibition of lipogenesis in C57BL/6 mouse supplemented with high-fat diet assessed as decrease in PPARgamma mRNA expression at 20 mg/kg/day, ip administered for 1 week measured measured by RT-qPCR assay; assay type: functional, organism-based; settings: time 1.0 weeks; method in brief: as §2
Mus musculus [7] = assay: Inhibition of lipogenesis in C57BL/6 mouse supplemented with normal chow diet assessed as decrease in PPARgamma mRNA expression at 20 mg/kg/day, ip administered for 1 week measured measured by RT-qPCR assay; assay type: functional, organism-based; settings: time 1.0 weeks; method in brief: as §1
Mus musculus [8] = assay: Inhibition of lipogenesis in C57BL/6 mouse supplemented with high-fat diet assessed as decrease in C/EBPalpha protein expression at 20 mg/kg/day, ip administered for 1 week measured measured by western blot analysis; assay type: functional, organism-based; settings: time 1.0 weeks; method in brief: as §2
Mus musculus [9] = assay: Inhibition of lipogenesis in C57BL/6 mouse supplemented with normal chow diet assessed as decrease in PPARgamma protein expression at 20 mg/kg/day, ip administered for 1 week measured measured by western blot analysis; assay type: functional, organism-based; settings: time 1.0 weeks; method in brief: as §1
Adipocyte = assay: Inhibition of lipogenesis in mouse adipocytes isolated stromal vascular cells assessed as decrease in C/EBPalpha mRNA expression measured after 24 hrs by RT-qPCR assay; assay type: functional, cell-based
Method in brief: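 Stromal vascular cells from inguinal WAT of C57BL/6 mice, grown in DMEM/F12 + 10% FBS at 37 °C, 10% CO2. At confluence, induced 48 h with 5 μg/ml insulin, 1 μM dexamethasone, 0.5 mM isobutylmethylxanthine, then 6 days in 5 μg/ml insulin; fully differentiated day 8. Mature adipocytes exposed to inhibitor 24 h. Total RNA by Trizol, SYBR Green RT-qPCR; protein by western blot.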

Mus musculus [10] = assay: Inhibition of hepatic lipogenesis in C57BL/6 mouse supplemented with normal chow diet assessed as effect on CPT1alpha mRNA expression at 20 mg/kg/day, ip administered for 1 week measured by RT-qPCR assay; assay type: functional, organism-based; settings: time 1.0 weeks
Method in brief: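 Normal-chow male C57BL/6 mice, 8 weeks old, were injected ip at 20 mg·kg−1·day−1 daily for 7 days or given vehicle. Liver RNA was extracted with Trizol, and fatty-acid-oxidation gene transcripts were quantified by SYBR Green RT-qPCR. n = 5–9; mean ± SEM.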

Hepatocyte [11] = assay: Inhibition of glucogenesis in mouse primary hepatocytes stimulated with 100 uM 8-Br-cAMP assessed as decrease in glucose production at 3 uM in combination with 2 mM metformin; assay type: functional, cell-based
Method in brief: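 Primary mouse hepatocytes pretreated with 100 nM dexamethasone for 16 h. Glucose production then measured in glucose-free DMEM with 1 mM pyruvate, 10 mM lactate and 0.25% BSA, in the presence of 100 μM 8-Br-cAMP, with 3 μM compound plus 2 mM metformin. Medium glucose assayed colorimetrically. Three independent experiments.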

HepG2 [12] = assay: Inhibition of glucogenesis in human HepG2 cells stimulated with 8-Br-cAMP at 3 uM assessed as effect on change in CBP/CREB interaction measured by coimmunoprecipitation analysis; assay type: functional, cell-based
Method in brief: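 HepG2 cells treated with 3 μM compound. CREB association with CBP and TORC2 assessed by coimmunoprecipitation (antibody 2 h, protein A/G beads overnight at 4 °C) and western blot.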

HepG2 [13] = assay: Inhibition of glucogenesis in human HepG2 cells stimulated with 8-Br-cAMP at 3 uM assessed as effect on increased CRE luciferase activity; assay type: functional, cell-based
Method in brief: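 HepG2 cells treated with 3 μM compound; CRE reporter activity measured. Mean ± SEM, three independent experiments.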

Hepatocyte [14] = assay: Inhibition of glucogenesis in mouse primary hepatocytes stimulated with 100 uM 8-Br-cAMP assessed as decrease in C/EBPalpha mRNA expression at 3 uM measured after 8 hrs by RT-qPCR assay; assay type: functional, cell-based
Method in brief: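 Primary mouse hepatocytes treated with 3 μM compound and 100 μM 8-Br-cAMP for 8 h. Trizol RNA, SYBR Green RT-qPCR of the named transcript. Mean ± SEM, three independent experiments.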

Hepatocyte [15] = assay: Inhibition of glucogenesis in mouse primary hepatocytes stimulated with 100 uM 8-Br-cAMP assessed as decrease in C/EBPalpha protein expression at 3 uM measured after 12 hrs by western blot analysis; assay type: functional, cell-based
Method in brief: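 Primary mouse hepatocytes incubated 12 h with 3 μM compound and 100 μM 8-Br-cAMP. Lysates western blotted for FOXO1, C/EBPα or PGC1α. Three independent experiments.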

[16] = biological target: CREB-binding protein/Histone acetyltransferase p300 (Homo sapiens) (UniProt Q09472+Q92793); assay: Inhibition of CBP/p300 in mouse primary hepatocytes stimulated with 100 uM 8-Br-cAMP assessed as decrease in half-life of endogenous FOXO1 at 3 uM in presence of 10 ug/ml cycloheximide; assay type: cell-based; settings: Primary hepatocyte
Chain of CREB-binding protein/Histone acetyltransferase p300 (Homo sapiens) (Q09472 whole entry, looked up): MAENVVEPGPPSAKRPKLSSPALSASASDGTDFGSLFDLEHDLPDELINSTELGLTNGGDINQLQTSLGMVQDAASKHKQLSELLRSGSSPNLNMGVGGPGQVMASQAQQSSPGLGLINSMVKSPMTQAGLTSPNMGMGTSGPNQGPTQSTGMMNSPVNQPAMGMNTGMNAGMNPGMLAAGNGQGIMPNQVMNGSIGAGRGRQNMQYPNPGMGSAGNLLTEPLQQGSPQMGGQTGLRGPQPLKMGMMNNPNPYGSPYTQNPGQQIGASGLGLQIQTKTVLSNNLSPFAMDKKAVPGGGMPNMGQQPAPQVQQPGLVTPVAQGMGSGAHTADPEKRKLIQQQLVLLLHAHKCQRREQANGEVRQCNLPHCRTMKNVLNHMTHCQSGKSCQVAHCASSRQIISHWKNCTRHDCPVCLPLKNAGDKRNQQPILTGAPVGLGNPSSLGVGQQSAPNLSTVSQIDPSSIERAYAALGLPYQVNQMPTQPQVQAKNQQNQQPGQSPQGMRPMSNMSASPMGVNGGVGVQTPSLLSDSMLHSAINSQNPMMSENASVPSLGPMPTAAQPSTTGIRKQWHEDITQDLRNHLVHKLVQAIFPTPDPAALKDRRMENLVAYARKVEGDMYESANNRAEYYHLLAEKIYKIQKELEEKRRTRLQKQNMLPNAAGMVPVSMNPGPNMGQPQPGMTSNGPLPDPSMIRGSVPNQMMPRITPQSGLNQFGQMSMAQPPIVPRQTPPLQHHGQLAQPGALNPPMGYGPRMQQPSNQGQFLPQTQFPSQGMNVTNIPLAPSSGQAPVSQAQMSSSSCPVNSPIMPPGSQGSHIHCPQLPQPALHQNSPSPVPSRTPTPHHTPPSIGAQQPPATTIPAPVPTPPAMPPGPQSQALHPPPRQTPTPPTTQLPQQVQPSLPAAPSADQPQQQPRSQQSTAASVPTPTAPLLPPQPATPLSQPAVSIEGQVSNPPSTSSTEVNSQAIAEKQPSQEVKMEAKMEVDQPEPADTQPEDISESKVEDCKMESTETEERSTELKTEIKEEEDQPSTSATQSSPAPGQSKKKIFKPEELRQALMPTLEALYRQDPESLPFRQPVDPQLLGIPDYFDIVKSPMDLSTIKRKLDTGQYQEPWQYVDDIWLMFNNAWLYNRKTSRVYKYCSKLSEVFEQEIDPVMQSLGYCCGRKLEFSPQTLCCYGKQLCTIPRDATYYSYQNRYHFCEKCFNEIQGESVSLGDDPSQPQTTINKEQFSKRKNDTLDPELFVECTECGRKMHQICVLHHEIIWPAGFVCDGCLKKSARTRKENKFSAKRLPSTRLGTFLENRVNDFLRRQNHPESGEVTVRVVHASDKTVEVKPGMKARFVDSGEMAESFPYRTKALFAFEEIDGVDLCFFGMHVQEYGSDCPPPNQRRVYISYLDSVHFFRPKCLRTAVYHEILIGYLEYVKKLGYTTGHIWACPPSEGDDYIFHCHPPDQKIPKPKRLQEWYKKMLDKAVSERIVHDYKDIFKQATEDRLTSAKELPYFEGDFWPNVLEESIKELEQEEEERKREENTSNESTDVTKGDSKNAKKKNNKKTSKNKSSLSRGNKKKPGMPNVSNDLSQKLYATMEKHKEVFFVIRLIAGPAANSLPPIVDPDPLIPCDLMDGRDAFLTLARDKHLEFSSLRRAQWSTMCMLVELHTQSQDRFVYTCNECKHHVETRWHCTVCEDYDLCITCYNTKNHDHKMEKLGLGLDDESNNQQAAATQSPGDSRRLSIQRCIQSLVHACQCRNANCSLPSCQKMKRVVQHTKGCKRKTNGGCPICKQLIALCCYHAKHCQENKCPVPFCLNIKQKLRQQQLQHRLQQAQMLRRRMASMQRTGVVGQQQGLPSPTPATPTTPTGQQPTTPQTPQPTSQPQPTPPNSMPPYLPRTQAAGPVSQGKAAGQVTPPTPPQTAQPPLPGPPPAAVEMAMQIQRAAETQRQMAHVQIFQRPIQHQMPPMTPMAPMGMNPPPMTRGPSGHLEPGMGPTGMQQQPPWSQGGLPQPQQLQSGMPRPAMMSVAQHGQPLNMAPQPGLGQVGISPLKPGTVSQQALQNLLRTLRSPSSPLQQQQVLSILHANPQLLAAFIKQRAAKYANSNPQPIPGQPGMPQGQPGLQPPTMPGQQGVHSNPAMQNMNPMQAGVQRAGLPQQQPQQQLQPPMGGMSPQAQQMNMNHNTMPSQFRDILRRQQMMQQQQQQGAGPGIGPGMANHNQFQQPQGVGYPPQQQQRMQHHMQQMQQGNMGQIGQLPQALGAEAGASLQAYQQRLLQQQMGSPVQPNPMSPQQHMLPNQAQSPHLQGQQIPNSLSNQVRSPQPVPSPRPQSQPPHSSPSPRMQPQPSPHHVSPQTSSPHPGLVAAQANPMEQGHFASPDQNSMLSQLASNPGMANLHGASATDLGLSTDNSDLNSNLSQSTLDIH
Chain of CREB-binding protein/Histone acetyltransferase p300 (Homo sapiens) (Q92793 whole entry, looked up): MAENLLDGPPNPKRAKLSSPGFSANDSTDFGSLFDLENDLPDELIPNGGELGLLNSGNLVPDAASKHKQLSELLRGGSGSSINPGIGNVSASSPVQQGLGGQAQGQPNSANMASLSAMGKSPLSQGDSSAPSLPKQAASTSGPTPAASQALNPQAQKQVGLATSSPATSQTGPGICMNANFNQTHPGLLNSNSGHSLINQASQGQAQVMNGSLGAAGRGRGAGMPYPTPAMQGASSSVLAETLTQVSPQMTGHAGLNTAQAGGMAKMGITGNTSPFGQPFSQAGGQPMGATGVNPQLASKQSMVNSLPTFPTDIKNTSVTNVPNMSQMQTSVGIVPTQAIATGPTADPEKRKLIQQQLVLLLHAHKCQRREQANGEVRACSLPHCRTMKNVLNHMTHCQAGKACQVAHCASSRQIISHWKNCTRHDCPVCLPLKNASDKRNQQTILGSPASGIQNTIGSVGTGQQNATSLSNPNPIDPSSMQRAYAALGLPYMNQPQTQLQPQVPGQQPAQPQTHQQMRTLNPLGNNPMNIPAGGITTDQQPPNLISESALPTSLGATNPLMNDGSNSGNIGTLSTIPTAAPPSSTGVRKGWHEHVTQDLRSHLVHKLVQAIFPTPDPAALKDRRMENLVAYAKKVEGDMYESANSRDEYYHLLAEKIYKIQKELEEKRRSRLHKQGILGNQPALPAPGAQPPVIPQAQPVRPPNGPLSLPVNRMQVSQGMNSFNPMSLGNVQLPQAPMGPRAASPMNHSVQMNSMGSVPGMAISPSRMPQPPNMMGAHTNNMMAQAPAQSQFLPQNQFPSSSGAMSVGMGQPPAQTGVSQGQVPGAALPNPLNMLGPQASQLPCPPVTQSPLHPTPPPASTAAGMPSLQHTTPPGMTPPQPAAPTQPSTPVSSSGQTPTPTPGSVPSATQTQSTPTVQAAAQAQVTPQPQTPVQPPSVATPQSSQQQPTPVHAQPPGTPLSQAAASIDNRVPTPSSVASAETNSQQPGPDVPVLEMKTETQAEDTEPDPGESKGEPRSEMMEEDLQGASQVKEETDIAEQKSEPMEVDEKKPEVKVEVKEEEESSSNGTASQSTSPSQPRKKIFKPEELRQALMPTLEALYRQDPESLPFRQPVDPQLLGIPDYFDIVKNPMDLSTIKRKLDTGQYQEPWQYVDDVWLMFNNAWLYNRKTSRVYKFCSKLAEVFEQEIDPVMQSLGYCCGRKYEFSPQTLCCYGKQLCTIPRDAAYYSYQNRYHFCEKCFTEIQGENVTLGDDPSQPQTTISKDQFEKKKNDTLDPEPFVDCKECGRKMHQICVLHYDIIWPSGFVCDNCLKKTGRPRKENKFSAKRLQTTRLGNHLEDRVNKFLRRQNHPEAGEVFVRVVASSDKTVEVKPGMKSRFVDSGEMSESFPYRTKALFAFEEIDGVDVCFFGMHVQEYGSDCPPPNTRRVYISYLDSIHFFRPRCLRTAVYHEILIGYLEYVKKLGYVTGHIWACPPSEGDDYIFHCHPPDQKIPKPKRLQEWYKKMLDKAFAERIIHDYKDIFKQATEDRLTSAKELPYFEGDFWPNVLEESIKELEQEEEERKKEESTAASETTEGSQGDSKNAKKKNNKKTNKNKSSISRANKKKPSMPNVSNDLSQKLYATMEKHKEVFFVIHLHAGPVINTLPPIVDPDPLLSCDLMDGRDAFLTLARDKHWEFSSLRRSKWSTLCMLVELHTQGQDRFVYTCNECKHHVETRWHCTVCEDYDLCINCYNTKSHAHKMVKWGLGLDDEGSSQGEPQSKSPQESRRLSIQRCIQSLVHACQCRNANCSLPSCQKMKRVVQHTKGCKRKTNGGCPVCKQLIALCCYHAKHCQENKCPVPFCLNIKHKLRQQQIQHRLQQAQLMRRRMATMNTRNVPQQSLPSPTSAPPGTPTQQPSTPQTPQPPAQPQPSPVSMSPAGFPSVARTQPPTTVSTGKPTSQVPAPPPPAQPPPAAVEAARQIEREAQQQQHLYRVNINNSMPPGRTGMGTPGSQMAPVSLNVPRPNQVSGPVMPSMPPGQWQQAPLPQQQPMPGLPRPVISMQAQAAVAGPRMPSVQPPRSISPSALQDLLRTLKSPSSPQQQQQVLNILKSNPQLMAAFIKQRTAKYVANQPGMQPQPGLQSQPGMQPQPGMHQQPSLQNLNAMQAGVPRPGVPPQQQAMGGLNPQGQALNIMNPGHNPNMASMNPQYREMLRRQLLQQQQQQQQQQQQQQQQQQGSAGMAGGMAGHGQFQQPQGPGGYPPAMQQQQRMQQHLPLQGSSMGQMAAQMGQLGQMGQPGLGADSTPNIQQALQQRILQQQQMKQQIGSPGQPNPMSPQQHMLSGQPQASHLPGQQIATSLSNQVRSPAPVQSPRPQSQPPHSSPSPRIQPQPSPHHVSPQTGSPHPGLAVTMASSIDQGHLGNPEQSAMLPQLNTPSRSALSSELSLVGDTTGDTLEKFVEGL
Method in brief: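 Primary mouse hepatocytes in 100 μM 8-Br-cAMP treated with 3 μM compound and 10 μg/ml cycloheximide for the indicated times. Endogenous FOXO1 immunoblotted; band intensity quantified. Three independent experiments.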

Hepatocyte [17] = assay: Inhibition of glucogenesis in mouse primary hepatocytes stimulated with 100 uM 8-Br-cAMP assessed as decrease in FBP mRNA expression at 3 uM measured after 8 hrs by RT-qPCR assay

**Q.** For `CNC(=O)Nc1ccc2c(c1)CCS21OC(=O)N(CC(=O)N(Cc2ccc(F)cc2)[C@@H](C)C(F)(F)F)C1=O` (stereo partly drawn), which Activity (Mus musculus [1]) is on record?
**A.** ~14%

**Q.** And the Activity (Mus musculus [2])?
**A.** inactive

**Q.** What about the inhibition (Mus musculus [3]) of the same compound?
**A.** Active

**Q.** What about the inhibition (Mus musculus [4]) of the same compound?
**A.** Active

**Q.** What about the inhibition (Mus musculus [5]) of the same compound?
**A.** Active

**Q.** What about the inhibition (Mus musculus [6]) of the same compound?
**A.** Active

**Q.** And the inhibition (Mus musculus [7])?
**A.** Active

**Q.** And the inhibition (Mus musculus [8])?
**A.** Active

**Q.** What about the inhibition (Mus musculus [9]) of the same compound?
**A.** Active

**Q.** What about the inhibition (Adipocyte) of the same compound?
**A.** Active

**Q.** What about the inhibition (Mus musculus [10]) of the same compound?
**A.** inactive

**Q.** What about the inhibition (Hepatocyte [11]) of the same compound?
**A.** Active

**Q.** And the inhibition (HepG2 [12])?
**A.** inactive

**Q.** What about the inhibition (HepG2 [13]) of the same compound?
**A.** inactive

**Q.** What about the inhibition (Hepatocyte [14]) of the same compound?
**A.** Active

**Q.** And the inhibition (Hepatocyte [15])?
**A.** Active

**Q.** And the inhibition [16]?
**A.** Active

**Q.** What about the inhibition (Hepatocyte [17]) of the same compound?
**A.** Active
